Assay results taken from ChEMBL document CHEMBL1275525, “Activity of hydroxyurea against Leishmania mexicana” (2008).
Converted amounts (≈) assume the structure as drawn. The source made the active and inactive calls. No cut-off for these calls is given here.

Key:
Leishmania mexicana [1] = test: Antileishmanial activity against Leishmania mexicana MHOM/MX/00/Tab3 infected in BALB/c mouse macrophage assessed as growth inhibition at 1 ug/ml after 6 days by hemocytometer; assay type: functional
Method in brief: (§1)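 Resident peritoneal macrophages from male BALB/c mice were plated at 10^6 cells/ml and incubated for 24 h at 32°C in 5% CO2. Adherent cells were infected with 10^7 mid-log amastigote-like forms for 48 h at 32°C, then washed. Drug was applied for 6 days at 32°C, then replaced with drug-free medium and shifted to 26°C. Released promastigotes were counted by hemacytometer 6 days later, in triplicate. Inhibition = 100×(Tc−Tp)/Tc versus untreated.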

Leishmania mexicana [2] = test: Antileishmanial activity against Leishmania mexicana MHOM/MX/00/Tab3 infected in BALB/c mouse macrophage assessed as growth inhibition at 10 ug/ml after 6 days by hemocytometer; assay type: functional; method in brief: as §1
Leishmania mexicana [3] = test: Antileishmanial activity against Leishmania mexicana MHOM/MX/00/Tab3 infected in BALB/c mouse macrophage assessed as growth inhibition at 25 ug/ml after 6 days by hemocytometer; assay type: functional, organism-based
Leishmania mexicana [4] = test: Antileishmanial activity against Leishmania mexicana MNYC/BZ/62/M379 infected in BALB/c mouse macrophage assessed as growth inhibition at 1 ug/ml after 6 days by hemocytometer; assay type: functional; method in brief: as §1
Leishmania mexicana [5] = test: Antileishmanial activity against Leishmania mexicana MNYC/BZ/62/M379 infected in BALB/c mouse macrophage assessed as growth inhibition at 10 ug/ml after 6 days by hemocytometer; assay type: functional; method in brief: as §1
Leishmania mexicana [6] = test: Antileishmanial activity against Leishmania mexicana MNYC/BZ/62/M379 infected in BALB/c mouse macrophage assessed as growth inhibition at 25 ug/ml after 6 days by hemocytometer; assay type: functional, organism-based
Leishmania mexicana [7] = test: Antileishmanial activity against Leishmania mexicana MNYC/BZ/62/M379 promastigotes at 10 ug/ml after 48 hrs by hemocytometer; assay type: functional, organism-based
Leishmania mexicana [8] = test: Antileishmanial activity against Leishmania mexicana MHOM/MX/00/Tab3 promastigotes at 10 ug/ml after 48 hrs by hemocytometer; assay type: functional, organism-based
Leishmania mexicana [9] = test: Antileishmanial activity against Leishmania mexicana MNYC/BZ/62/M379 promastigotes at 100 ug/ml after 48 hrs by hemocytometer; assay type: functional, organism-based
Leishmania mexicana [10] = test: Antileishmanial activity against Leishmania mexicana MHOM/MX/00/Tab3 promastigotes at 100 ug/ml after 48 hrs by hemocytometer; assay type: functional, organism-based
Leishmania mexicana [11] = test: Antileishmanial activity against Leishmania mexicana MNYC/BZ/62/M379 promastigotes assessed as survival rate after 6 days by hemocytometer; assay type: functional
Method in brief: (§2)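 Promastigotes were grown cell-free at 26°C in DMEM with 10% heat-inactivated FCS, with drug at 0.01–100 µg/ml. Parasite density was counted by hemacytometer every other day, and the value was taken on day 6. Data were recorded in triplicate, and experiments were run four times.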

Leishmania mexicana [12] = test: Antileishmanial activity against Leishmania mexicana MHOM/MX/00/Tab3 promastigotes assessed as survival rate after 6 days by hemocytometer; assay type: functional; method in brief: as §2
Leishmania mexicana [13] = test: Antileishmanial activity against Leishmania mexicana MNYC/BZ/62/M379 promastigotes measured on day 6 by hemocytometer; assay type: functional; conditions: MNYC/BZ/62/M379, 144 h, read-out: ED50 (the source's name)
Method in brief: (§3)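 Promastigotes were cultured cell-free at 26°C in DMEM with 10% heat-inactivated FCS, with hydroxyurea at 0.01-100 µg/ml. Density was counted by hemacytometer every other day, and inhibition versus untreated control was taken on day 6 of culture.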

Leishmania mexicana [14] = test: Antileishmanial activity against Leishmania mexicana MHOM/MX/00/Tab3 promastigotes measured on day 6 by hemocytometer; assay type: functional; conditions: MHOM/MX/00/Tab3, 144 h, read-out: ED50 (the source's name); method in brief: as §3
Leishmania mexicana [15] = test: Antileishmanial activity against Leishmania mexicana MHOM/MX/00/Tab3 infected in BALB/c mouse macrophage assessed as growth inhibition at 100 ug/ml after 6 days by hemocytometer; assay type: functional; conditions: MHOM/MX/00/Tab3, 144 h
Method in brief: (§4)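 Peritoneal resident macrophages from male BALB/c mice (20-25 g) were pooled, washed, plated at 10^6 cells/ml, and left to adhere for 24 h at 32°C in 5% CO2. Adherent cells were infected with 10^7 mid-log amastigote-like forms for 48 h, then washed. Drug was given at 0.01-100 µg/ml for 3, 6, 9 or 12 days at 32°C. After removal, plates moved to 26°C; released promastigotes were hemacytometer-counted 6 days later. Inhibition = 100 x (Tc − Tp)/Tc; triplicate.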

Leishmania mexicana [16] = test: Antileishmanial activity against Leishmania mexicana MNYC/BZ/62/M379 infected in BALB/c mouse macrophage assessed as growth inhibition at 100 ug/ml after 6 days by hemocytometer; assay type: functional; conditions: MNYC/BZ/62/M379, 144 h; method in brief: as §4
Leishmania mexicana [17] = test: Antileishmanial activity against Leishmania mexicana MHOM/MX/00/Tab3 infected in BALB/c mouse macrophage measured on day 6 by hemocytometer; assay type: functional; conditions: MHOM/MX/00/Tab3, 144 h, read-out: ED50 (the source's name); method in brief: as §4
Leishmania mexicana [18] = test: Antileishmanial activity against Leishmania mexicana MNYC/BZ/62/M379 infected in BALB/c mouse macrophage measured on day 6 by hemocytometer; assay type: functional; conditions: MNYC/BZ/62/M379, 144 h, read-out: ED50 (the source's name); method in brief: as §4
Leishmania mexicana [19] = test: Cell cycle arrest in Leishmania mexicana assessed as accumulation at G2/M phase at 10 ug/ml after 48 hrs by fluorescence-activated cell sorter; assay type: functional, organism-based
Method in brief: (§5)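 Mid-log promastigotes were exposed 48 h at 26°C to 1, 10 or 100 µg/ml, washed in PBS with 0.02 M EDTA, and fixed in cold methanol for 24 h. They were then stained 20 min at 25°C with RNase I (50 µg/ml) and PI (25 µg/ml), kept on ice, and analysed by FACS for DNA content.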

Leishmania mexicana [20] = test: Cell cycle arrest in Leishmania mexicana assessed as accumulation at G2/M phase at 100 ug/ml after 48 hrs by fluorescence-activated cell sorter; assay type: functional, organism-based; method in brief: as §5
Leishmania mexicana [21] = test: Cell cycle arrest in Leishmania mexicana assessed as accumulation at G2/M phase at 1 ug/ml after 48 hrs by fluorescence-activated cell sorter; assay type: functional, organism-based; method in brief: as §5
Leishmania mexicana [22] = test: Antileishmanial activity against Leishmania mexicana infected in BALB/c mouse macrophage assessed as growth inhibition at 0.01 ug/ml after 3 days by hemocytometer; assay type: functional; conditions: 72 h; method in brief: as §4
Leishmania mexicana [23] = test: Antileishmanial activity against Leishmania mexicana infected in BALB/c mouse macrophage assessed as growth inhibition at 0.01 ug/ml after 12 days by hemocytometer; assay type: functional; conditions: 288 h; method in brief: as §4
Leishmania mexicana [24] = test: Antileishmanial activity against Leishmania mexicana infected in BALB/c mouse macrophage assessed as growth inhibition at 0.1 ug/ml after 3 days by hemocytometer; assay type: functional; conditions: 72 h; method in brief: as §4
Leishmania mexicana [25] = test: Antileishmanial activity against Leishmania mexicana infected in BALB/c mouse macrophage assessed as growth inhibition at 0.1 ug/ml after 12 days by hemocytometer; assay type: functional; conditions: 288 h; method in brief: as §4
Leishmania mexicana [26] = test: Antileishmanial activity against Leishmania mexicana infected in BALB/c mouse macrophage assessed as growth inhibition at 1 ug/ml after 3 days by hemocytometer; assay type: functional; conditions: 72 h; method in brief: as §4
Leishmania mexicana [27] = test: Antileishmanial activity against Leishmania mexicana infected in BALB/c mouse macrophage assessed as growth inhibition at 1 ug/ml after 12 days by hemocytometer; assay type: functional; conditions: 288 h; method in brief: as §4
Leishmania mexicana [28] = test: Antileishmanial activity against Leishmania mexicana infected in BALB/c mouse macrophage assessed as growth inhibition at 10 ug/ml after 3 days by hemocytometer; assay type: functional; conditions: 72 h; method in brief: as §4
Leishmania mexicana [29] = test: Antileishmanial activity against Leishmania mexicana infected in BALB/c mouse macrophage assessed as growth inhibition at 10 ug/ml after 12 days by hemocytometer; assay type: functional; conditions: 288 h; method in brief: as §4
Leishmania mexicana [30] = test: Antileishmanial activity against Leishmania mexicana infected in BALB/c mouse macrophage assessed as growth inhibition at 100 ug/ml after 3 days by hemocytometer; assay type: functional, organism-based; method in brief: as §4
Leishmania mexicana [31] = test: Antileishmanial activity against Leishmania mexicana promastigotes assessed as parasite burden at 1 ug/ml after 8 days by hemacytometer
Leishmania mexicana [32] = test: Antileishmanial activity against Leishmania mexicana promastigotes assessed as parasite burden at 10 ug/ml after 8 days by hemacytometer
Leishmania mexicana [33] = test: Antileishmanial activity against Leishmania mexicana promastigotes assessed as parasite burden at 100 ug/ml after 8 days by hemacytometer

Q: For MEGLUMINE ANTIMONATE, which inhibition (Leishmania mexicana [1]) is on record?
A: Its inhibition is 32%.

Q: What about the inhibition (Leishmania mexicana [2]) of the same molecule?
A: The inhibition was 54%.

Q: And the inhibition (Leishmania mexicana [3])?
A: The inhibition was 77%.

Q: And the inhibition (Leishmania mexicana [4])?
A: Its inhibition is 33%.

Q: What about the inhibition (Leishmania mexicana [5]) of the same molecule?
A: The inhibition was 69%.

Q: What about the inhibition (Leishmania mexicana [6]) of the same molecule?
A: Its inhibition is 93%.

Q: Which Activity (Leishmania mexicana [7]) does the source give for `NC(=O)NO` [HYDROXYUREA] here?
A: Its Activity is “Active”.

Q: What about the Activity (Leishmania mexicana [8]) of the same molecule?
A: Its Activity is “Active”.

Q: And the Activity (Leishmania mexicana [9])?
A: Its Activity is “Active”.

Q: What about the Activity (Leishmania mexicana [10]) of the same molecule?
A: The Activity was “Active”.

Q: And the Survival (Leishmania mexicana [11])?
A: Its Survival is 11.6%.

Q: What about the Survival (Leishmania mexicana [12]) of the same molecule?
A: The Survival was 3.1%.

Q: What about the EC50 (Leishmania mexicana [13]) of the same molecule?
A: Its EC50 is 0.05 µg/mL (≈ 0.657 µM).

Q: What about the EC50 (Leishmania mexicana [14]) of the same molecule?
A: The EC50 was 0.05 µg/mL (≈ 0.657 µM).

Q: What about the inhibition at 1 µg/mL (Leishmania mexicana [1]; MHOM/MX/00/Tab3, 144 h) of the same molecule?
A: The inhibition at 1 µg/mL was 96%.

Q: And the inhibition at 10 µg/mL (Leishmania mexicana [2]; MHOM/MX/00/Tab3, 144 h)?
A: The inhibition at 10 µg/mL was 100%.

Q: And the inhibition at 100 µg/mL (Leishmania mexicana [15])?
A: Its inhibition at 100 µg/mL is 100%.

Q: What about the inhibition at 1 µg/mL (Leishmania mexicana [4]; MNYC/BZ/62/M379, 144 h) of the same molecule?
A: Its inhibition at 1 µg/mL is 94%.

Q: And the inhibition at 10 µg/mL (Leishmania mexicana [5]; MNYC/BZ/62/M379, 144 h)?
A: The inhibition at 10 µg/mL was 100%.

Q: What about the inhibition at 100 µg/mL (Leishmania mexicana [16]) of the same molecule?
A: The inhibition at 100 µg/mL was 100%.

Q: What about the EC50 (Leishmania mexicana [17]) of the same molecule?
A: The EC50 was 0.015 µg/mL (≈ 0.197 µM).

Q: What about the EC50 (Leishmania mexicana [18]) of the same molecule?
A: The EC50 was 0.015 µg/mL (≈ 0.197 µM).

Q: And the Activity (Leishmania mexicana [19])?
A: Its Activity is “Active”.

Q: And the Activity (Leishmania mexicana [20])?
A: Its Activity is “Active”.

Q: And the Activity (Leishmania mexicana [21])?
A: Its Activity is “inactive”.

Q: What about the inhibition at 0.01 µg/mL (Leishmania mexicana [22]) of the same molecule?
A: Its inhibition at 0.01 µg/mL is 44%.

Q: What about the inhibition at 0.01 µg/mL (Leishmania mexicana [23]) of the same molecule?
A: The inhibition at 0.01 µg/mL was 67%.

Q: And the inhibition at 0.1 µg/mL (Leishmania mexicana [24])?
A: The inhibition at 0.1 µg/mL was 72%.

Q: What about the inhibition at 0.1 µg/mL (Leishmania mexicana [25]) of the same molecule?
A: Its inhibition at 0.1 µg/mL is 85%.

Q: What about the inhibition at 1 µg/mL (Leishmania mexicana [26]) of the same molecule?
A: The inhibition at 1 µg/mL was 87%.

Q: And the inhibition at 1 µg/mL (Leishmania mexicana [27])?
A: The inhibition at 1 µg/mL was 94%.

Q: What about the inhibition at 10 µg/mL (Leishmania mexicana [28]) of the same molecule?
A: Its inhibition at 10 µg/mL is 93%.

Q: What about the inhibition at 10 µg/mL (Leishmania mexicana [29]) of the same molecule?
A: Its inhibition at 10 µg/mL is 98%.

Q: What about the inhibition (Leishmania mexicana [30]) of the same molecule?
A: The inhibition was “Active”.

Q: And the Activity (Leishmania mexicana [31])?
A: Its Activity is 8.5 ×10⁶ /ml.

Q: And the Activity (Leishmania mexicana [32])?
A: The Activity was 4.3 ×10⁶ /ml.

Q: And the Activity (Leishmania mexicana [33])?
A: The Activity was 0 mL⁻¹.
